Measured values published in ChEMBL document CHEMBL1811836, “Probes for narcotic receptor mediated phenomena. Part 42: synthesis and in vitro pharmacological characterization of the N-methyl and N-phenethyl analogues of the racemic ortho-c and para-c oxide-bridged phenylmorphans” (Bioorg Med Chem, 2011).

Legend:
[1] = molecular target: Delta-type opioid receptor (Homo sapiens, UniProt P41143); test: Displacement of [3H]DADLE from human recombinant delta opioid receptor expressed in recombinant hDOR-CHO cells after 2 hrs by liquid scintillation counting; type: cell-based
Method in brief: (§1)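 Membranes from stably transfected hDOR-CHO or hKOR-CHO cells, washed in ice-cold 10 mM Tris-HCl pH 7.4. Binding in 50 mM Tris-HCl pH 7.4 with protease inhibitors, about 30 µg protein per tube. Radioligand about 2 nM against 10 drug concentrations, triplicate, 2 h at 25 °C, GF/B filtration.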

[2] = molecular target: T1, Kappa-type opioid receptor (Homo sapiens, UniProt P41145); test: Displacement of [3H]U69,593 from human recombinant kappa opioid receptor expressed in CHO cells after 2 hrs by liquid scintillation counting; type: cell-based; method in brief: as §1
[3] = molecular target: T2, Mu-type opioid receptor (Homo sapiens, UniProt P35372); test: Displacement of [3H]DAMGO from human recombinant mu opioid receptor expressed in CHO cells after 2 hrs by liquid scintillation counting; type: cell-based
[4] = molecular target: T1, Kappa-type opioid receptor; details: CHO
[5] = molecular target: T2, Mu-type opioid receptor; test: Ratio of morphine Ki to compound Ki for human mu opioid receptor
[6] = molecular target: T2, Mu-type opioid receptor; test: Ratio of naloxone Ke to compound Ke for human mu opioid receptor
[7] = species on record: Homo sapiens; test: Selectivity ratio Ki for human delta opioid receptor to Ki for human mu opioid receptor
Method in brief: (§2)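 Ki values from radioligand displacement on membranes of stably transfected human receptor CHO cells. […] Incubation 2 h at 25 °C, triplicate, filtration. Ki from pooled logistic IC50 by Cheng-Prusoff; ratio taken against the MOR Ki.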

[8] = species on record: Homo sapiens; test: Selectivity ratio Ki for human kappa opioid receptor to Ki for human mu opioid receptor; method in brief: as §2

T1 sequence (P41145 whole entry): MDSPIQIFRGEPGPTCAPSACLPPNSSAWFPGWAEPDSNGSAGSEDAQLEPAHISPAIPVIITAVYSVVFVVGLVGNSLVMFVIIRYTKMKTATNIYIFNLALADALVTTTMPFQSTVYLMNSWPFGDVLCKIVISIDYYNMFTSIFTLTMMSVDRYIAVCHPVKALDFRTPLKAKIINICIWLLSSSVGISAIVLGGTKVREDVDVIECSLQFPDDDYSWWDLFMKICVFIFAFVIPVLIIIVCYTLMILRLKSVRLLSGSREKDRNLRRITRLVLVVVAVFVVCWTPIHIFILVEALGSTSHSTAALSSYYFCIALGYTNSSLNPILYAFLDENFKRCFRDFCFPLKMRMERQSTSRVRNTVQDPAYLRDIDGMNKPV
Sequence of Delta-type opioid receptor (P41143 whole entry): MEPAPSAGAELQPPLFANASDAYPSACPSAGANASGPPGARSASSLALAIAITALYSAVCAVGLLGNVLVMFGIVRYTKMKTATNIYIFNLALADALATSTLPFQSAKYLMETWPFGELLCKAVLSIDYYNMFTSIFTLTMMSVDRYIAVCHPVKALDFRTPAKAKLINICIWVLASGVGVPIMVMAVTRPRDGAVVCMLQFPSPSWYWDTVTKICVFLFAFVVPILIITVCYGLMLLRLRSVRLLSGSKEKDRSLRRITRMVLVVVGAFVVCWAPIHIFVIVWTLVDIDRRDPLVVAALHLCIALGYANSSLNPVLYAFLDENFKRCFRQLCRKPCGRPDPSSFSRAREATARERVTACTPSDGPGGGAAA
T2 sequence (P35372 whole entry): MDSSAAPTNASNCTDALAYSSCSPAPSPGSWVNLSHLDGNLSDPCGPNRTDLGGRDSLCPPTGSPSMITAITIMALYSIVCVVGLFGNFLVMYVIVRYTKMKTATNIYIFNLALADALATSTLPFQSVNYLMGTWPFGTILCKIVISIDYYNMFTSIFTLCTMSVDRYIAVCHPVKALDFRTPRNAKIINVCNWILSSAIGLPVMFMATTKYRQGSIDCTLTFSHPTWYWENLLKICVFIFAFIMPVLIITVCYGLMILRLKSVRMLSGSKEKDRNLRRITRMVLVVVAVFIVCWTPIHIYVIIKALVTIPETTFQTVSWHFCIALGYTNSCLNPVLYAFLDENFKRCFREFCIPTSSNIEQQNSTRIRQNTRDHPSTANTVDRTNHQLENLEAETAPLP

SMILES | Ki [1] [nM] | Ki [2] [nM] | Ki [3] [nM] | Ke [4] [nM] | Ratio Ki [5] | Ratio Ke [6] | Ratio Ki [7] | Ratio Ki [8]
CN1C[C@H]2Oc3ccc(O)cc3[C@@]23CCC[C@@H]1C3 (relative stereo) | > 5200 | 1080 | 1500 | – | – | – | – | –
Oc1cccc2c1O[C@@H]1CN(CCc3ccccc3)[C@@H]3CCC[C@]21C3 (relative stereo) | 1230 | 51 | 1.1 | 1.79 | 2 | 3 | 1200 | 50
Oc1ccc2c(c1)[C@]13CCC[C@H](C1)N(CCc1ccccc1)C[C@H]3O2 (relative stereo) | 1250 | 1230 | 67 | – | – | – | – | –
CN1C[C@H]2Oc3c(O)cccc3[C@@]23CCC[C@@H]1C3 (relative stereo) | > 5200 | > 40000 | 619 | – | – | – | – | –
